Assay results published in PMC7479925 (Journal of medicinal chemistry, 2012).
Like-named read-outs stand apart in the source and are kept apart here.

Columns and labels:
[1] = target: T1, Tdp1 (Homo sapiens, UniProt Q9NUW8); experiment: Tdp1 gel-based assay with recombinant human Tdp1 and N14Y DNA substrate; format: biochemical; details: for Tdp1 inhibition (in words): highest tested concentration 333 μM
[2] = target: T1, Tdp1; experiment: SPR binding to immobilized Tdp1; details: dilution series 0.39-50 μM
Outline: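 Tdp1 (1 μM) was pre-bound for 20 min with 2 μM 3′-phosphate 14-mer oligo in 10 mM Na acetate pH 4.5 to shield active-site amines, then amine-coupled to a CM5 chip (~6000 RU), with a Tdp1-free reference surface. Test compound was injected at 30 μL/min, 25 °C, in 50 mM Tris/HCl pH 7.5, 80 mM KCl, 5% DMSO. Referencing used buffer cycles and a DMSO calibration; NaCl/DMSO regeneration.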

[3] = system: N14Y oligomer (biotin-[…]-Tyr); experiment: SPR binding to immobilized tyrosyl-labeled oligonucleotide; details: dilution series 0.39-50 μM

T1 sequence (Q9NUW8 whole entry): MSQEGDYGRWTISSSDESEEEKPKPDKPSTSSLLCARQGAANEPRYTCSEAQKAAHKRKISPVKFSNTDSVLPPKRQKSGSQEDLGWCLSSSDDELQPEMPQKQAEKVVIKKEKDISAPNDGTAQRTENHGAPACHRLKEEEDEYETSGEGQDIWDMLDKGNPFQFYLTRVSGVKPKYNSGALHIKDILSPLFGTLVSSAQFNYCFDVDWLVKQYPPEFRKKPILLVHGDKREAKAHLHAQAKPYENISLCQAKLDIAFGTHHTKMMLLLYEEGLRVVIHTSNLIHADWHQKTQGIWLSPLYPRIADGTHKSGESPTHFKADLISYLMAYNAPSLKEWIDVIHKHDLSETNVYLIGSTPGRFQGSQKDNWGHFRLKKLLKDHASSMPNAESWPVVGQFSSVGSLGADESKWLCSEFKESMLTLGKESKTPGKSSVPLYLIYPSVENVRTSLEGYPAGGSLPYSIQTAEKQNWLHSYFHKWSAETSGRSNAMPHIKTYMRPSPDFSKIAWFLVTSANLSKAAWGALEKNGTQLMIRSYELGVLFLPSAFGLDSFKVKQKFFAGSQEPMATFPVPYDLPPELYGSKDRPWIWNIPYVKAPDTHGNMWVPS

| Molecule | Tdp1 inhibition (in words) [1] | IC50 [1] | also measured |
| --- | --- | --- | --- |
| N#C/C(=C\c1ccc(O)c(O)c1)C(=O)O [Compound 4] | completely inactive |  |  |
| N#CC(C#N)=Cc1cc(O)c(O)c(O)c1 [Compound 7] | completely inactive |  |  |
| O=C1/C(=C/c2ccc3[nH]ccc3c2)NC(=S)N1c1ccccc1 [Compound 34, (Z)-5-((1H-Indol-5-yl)methylene)-3-phenyl-2-thioxoimidazolidin-4-one] |  | 111 to 333 µM |  |
| O=C1NC(=S)N(Cc2ccccc2)/C1=C\c1ccc(F)cc1 [Compound 37, (Z)-1-Benzyl-5-(4-fluorobenzylidene)-2-thioxoimidazolidin-4-one] |  | 111 to 333 µM |  |
| O=C1NC(=S)/C(=C/c2ccc(O)c(O)c2O)S1 [Compound 50, (Z)-4-Thioxo-5-(2,3,4-trihydroxybenzylidene)thiazolidin-2-one] |  |  | binding to Tdp1 (SPR) [2]: concentration-dependent binding; binding to N14Y oligomer (SPR) [3]: No binding |
| O=C1NC(=S)/C(=C/c2ccc(P(=O)(O)O)cc2)S1 [Compound 74, (Z)-(4-((2-Oxo-4-thioxothiazolidin-5-ylidene)methyl)phenyl)-phosphonic Acid] |  |  | fold improvement in potency over 44 ([1]; Tdp1 IC50 vs compound 44): 7.3 fold |
| (Z)-5-(2-Bromobenzylidene)-4-thioxothiazolidin-2-one [Compound 62] |  |  | IC50 ([1]; read-out: Tdp1 IC50, recombinant human Tdp1, gel-based assay): 30 ± 12 µM |

Further lines, with some results ahead:

| Tdp1 inhibition (in words) [1] | IC50 [1] | Molecule | also measured |
| --- | --- | --- | --- |
| completely inactive |  | N#C/C(=C\c1ccc(O)c(O)c1)C(N)=O [Compound 5] |  |
| completely inactive |  | N#C/C(=C\c1ccc(O)c(O)c1)C(=O)NCc1ccccc1 [Compound 6] |  |
|  | 111 to 333 µM | O=C1NC(=O)/C(=C/c2ccc(O)c(O)c2)S1 [Compound 39, (Z)-5-(3,4-Dihydroxybenzylidene)thiazolidine-2,4-dione] |  |
